Screens from PubChem.
T cruzi inh: blocks replication of Trypanosoma cruzi; T. cruzi beta-gal in NIH3T3, luminescence, 90 h; inhibition, % (concentration not given with the values); 1.4% of 300,000 active; AID 1885;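 active = mean inhibition across valid replicates above about 55%, limit read from the data; inconclusive = mean below that limit but half or more replicates reach it; inactive = mean below it, under half of replicates reach it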;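 also: signal also drops with host cell toxicity which is not excluded here; 0% = plate median of DMSO wells and 100% = zero luminescence signal; higher percent means less beta-gal luminescence so fewer parasites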
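System: mouse NIH/3T3 fibroblasts infected with β-gal-expressing T. cruzi Tulahuen C4 / Input: NIH/3T3 cells, 5,000 per well / Buffer or medium: Low-serum DMEM with 2% FBS / Probe or stimulus: 5000 reporter trypomastigotes per well / Schedule: ≥90 h infection period, 3 h prior cell attachment / Measured by: GalScreen luminescence, 60 min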
CHT inh: inhibitors of human choline transporter CHT. B-score at 10 µM. 0.86% of 310,000 active. CHT-expressing cells, membrane potential dye, choline response; active compounds read low;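 active = B-score over 3 SD under the library average, and starting fluorescence ratio not unusually high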;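 also: choline stimulus applied at its EC90 after an EC20 pre-addition; B-score computed on integrated fluorescence ratio after choline addition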
Target sequence (Q9GZV3 whole entry, looked up): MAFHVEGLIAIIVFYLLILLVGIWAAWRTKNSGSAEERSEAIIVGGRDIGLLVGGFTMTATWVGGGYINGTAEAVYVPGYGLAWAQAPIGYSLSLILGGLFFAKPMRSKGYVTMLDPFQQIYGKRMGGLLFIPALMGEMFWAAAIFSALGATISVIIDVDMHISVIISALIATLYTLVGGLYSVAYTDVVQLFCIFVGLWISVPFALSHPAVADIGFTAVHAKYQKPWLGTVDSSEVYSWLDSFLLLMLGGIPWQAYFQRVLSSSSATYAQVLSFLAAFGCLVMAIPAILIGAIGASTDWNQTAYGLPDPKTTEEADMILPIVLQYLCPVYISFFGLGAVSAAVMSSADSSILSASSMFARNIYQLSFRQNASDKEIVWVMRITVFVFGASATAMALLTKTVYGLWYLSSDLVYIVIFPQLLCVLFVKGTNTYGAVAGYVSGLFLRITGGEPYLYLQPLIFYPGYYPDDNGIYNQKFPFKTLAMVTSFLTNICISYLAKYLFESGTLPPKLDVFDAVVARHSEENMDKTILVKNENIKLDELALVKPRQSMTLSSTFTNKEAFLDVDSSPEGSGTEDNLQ
CHT PAM: human CHT allosteric activation; Q9GZV3; CHT-expressing cells, membrane potential dye, choline EC20; active compounds read high; LV-AA mutant CHT in HEK293 cells; B-score at 10 µM; 0.49% of 310,000 active; AID 488977;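 active = initial fluorescence not abnormally high and integrated response B-score, plate-corrected, over 3 SD above library mean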
PolyA inh: inhibitors of polyadenylation in S. cerevisiae. S. cerevisiae SKY197-pL101 polyadenylation reporter, beta-gal luminescence; efflux-impaired pdr1/pdr3 knockout yeast; score 100 = 6 SD above DMSO. activity score, % at 12 µM. 0.02% of 300,000 active. AID 1875;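 active = lowest replicate activity score at least 50, where 100 means six control SD above control mean; inconclusive = lowest score under 50 but half or more replicates reach 50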;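 also: yeast exposed to compound for 9 h at 30 °C; higher score means more reporter readthrough which indicates perturbed polyadenylation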
Active calls of the source: *; i = inactive; ? = inconclusive; . = no result shown. In the library only some 2.6% were active in any assay of this set; here they are far more common.

SMILES	T cruzi inh	CHT inh	CHT PAM	PolyA inh
CCc1ccc(N(CC(=O)NCc2ccco2)C(=O)CCC(=O)Nc2ccccn2)cc1	4	i	i	-5
Cc1ccc(CNC(=O)CCc2ccc(S(=O)(=O)NC3CCCCC3)cc2)cc1	-5	i	i	-20
CC1(C)CC(N2CCN(Cc3ccccc3)CC2)=CC(=[N+]2CCCCC2)C1	62*	i	i	-27
Cc1cc(C)c(C#N)c(SCC(=O)Nc2nnc(-c3ccccc3)s2)n1	55*	i	i	6
c1ccc(Cc2noc(CN3CCN(CCOc4ccccc4)CC3)n2)cc1	57*	i	i	-1
CCN(Cc1ccncc1)C(=O)c1ccc(Br)o1	-5	i	i	-5
CCOC(=O)C1=C(N)OC2=C(C(=O)CC(C)(C)C2)C1c1ccc(C)s1 (stereo not given)	-9	i	i	-19
O=C(Nc1ccccc1-c1nc2ccccc2[nH]1)c1sc2ccccc2c1Cl	60*	i	i	2
C=CCc1cccc(/C=N/NC(=O)CNc2cccc3ccccc23)c1O	38	i	i	-2
Cc1nnc(-c2cccc(Br)c2)c2cn(-c3cccc(Br)c3)nc12	60*	i	i	-19
NC1=NC[C@H](Cc2ccc(O)cc2)N1CCCCC1CCCCC1	60*	i	i	0
CC(C)c1ccc(NC(=O)NC2CCN(CC(=O)Nc3cccc4ccccc34)CC2)cc1	56*	i	i	-3
COc1cnc(-c2ccccn2)nc1Sc1c(Cl)cccc1Cl	32	i	i	-55
O=C(CCCCn1c(=O)[nH]c2ccccc2c1=O)NC1CCN(Cc2ccccc2)CC1	4	i	i	0
CSc1nc(SCC(N)=O)c2c3c(sc2n1)CN(C)CC3	33	i	6.3*	4
COc1ccc(-c2ncc(CN3CCN(CCC(C)C)C(CCO)C3)cn2)cc1 (stereo not given)	61*	i	i	-10
O=C(CCc1ccccc1)NNc1cc(N2CCCCC2)nc(N2CCCCC2)n1	57*	i	i	-7
CC1CCN(C(=O)COc2cccc3c2CCN(Cc2ccccc2)C3=O)CC1	.	i	i	.
COc1ccccc1CNS(=O)(=O)c1cc2c3c(c1)CCN3C(=O)CC2	-8	i	i	22
N=C1S/C(=C\c2ccco2)C(=O)N1c1nccs1	56*	i	i	5
Clc1ccc(CSc2ccc(-c3ccccn3)nn2)cc1	68*	i	i	1
CCOC(=O)c1ccc(-n2ccnc2)c(NC(=O)c2ccc(C(C)(C)C)cc2)c1	?	i	i	22
COCCn1c(SCC(=O)NC(=O)NCc2ccccc2)nc2ccccc21	55*	i	i	-10
COc1ccc(C(=O)c2c3ccccc3[n+]([O-])n2CCCN)cc1	4	i	i	6
Cc1[nH]n(-c2ccc([N+](=O)[O-])cc2)c(=O)c1C=NCCN1CCN(C(=O)c2ccc(Br)cc2)CC1	66*	i	i	7
SMILES	T cruzi inh	CHT inh	CHT PAM	PolyA inh
N#C/C(=C(/O)c1ccc2c(c1)OCO2)c1nc2cc(C(F)(F)F)ccc2s1	-16	-8.3*	i	2
O=C(Nc1ccccc1N1CCN(C(=O)c2ccccc2)CC1)c1cc(Br)ccc1Cl	19	i	i	5
Cc1ccc(-c2csc(NC(=O)c3ccc([N+](=O)[O-])o3)n2)cc1	70*	i	i	-4
C[N+](C)(C)CCCNC(=O)c1ccc(/C=N/O)nc1	-17	i	i	0
COc1cccc(Nc2nc(NCC3CCCO3)c3ccccc3n2)c1 (stereo not given)	60*	i	i	19
COc1ccc(-c2nn(C)c(=O)c3ccccc23)cc1NC(=O)Cn1nc(C)c2ccccc2c1=O	74*	i	i	-6
CCCCOc1ccc(/C=C/C2=CC(C)(C)NC(=S)N2)cc1OCC	70*	i	i	5
Cc1ccc2cc3cc(C(=O)NCCCN4CCCC4=O)oc3nc2c1	-5	i	i	-13
c1ccc(-c2nc(N3CCCCCC3)c3ccccc3n2)nc1	63*	i	i	-11
N=c1c(C(=O)NC2CCCC2)cc2c(=O)n3ccccc3nc2n1Cc1ccccc1	29	i	i	-4
Cc1nnc(SCc2nc3ccccc3[nH]2)s1	-4	i	i	13
COCCCNC(=O)c1ccc(N2CCCC2)c(NS(=O)(=O)c2ccc(C)cc2)c1	-11	i	i	18
COc1ccc(CC(=O)Nc2nc(-c3ccncc3)cs2)cc1	67*	i	i	-7
COc1cccc2c1C(=O)c1c(O)c3c(c(O)c1C2=O)C[C@@](O)(C(=O)CO)C[C@@H]3O[C@H]1C[C@H](N)[C@@H](O)[C@H](C)O1	48	i	i	3
CCSc1nc2sc3c(c2c(=O)n1-c1ccccc1)CCN(C)C3	48	i	i	9
OCC[C@H]1C[C@@H](O)[C@H](O)[C@]2(Cc3ccccc3CCO2)O1	.	i	i	.
CC(C(=O)Nc1ccccc1C(=O)O)n1c(C(F)(F)F)nc2ccccc21 (stereo not given)	71*	i	i	8
CC1=C(C)CC(C(=O)NCCCN2CCCC2=O)C(C(=O)O)C1 (stereo not given)	2	i	i	6
CC(=O)N1c2ccc(S(=O)(=O)N3CCC(C(=O)N4CCN(c5ccc(Cl)cc5)CC4)CC3)cc2CC1C (stereo not given)	6	i	i	-2
COc1cc(C2Nc3ccc4ccccc4c3C3=C2C(=O)CC(C)(C)C3)ccc1OC(C)C(=O)O (stereo not given)	-14	i	i	15
N#CC1=C(N)Oc2c(oc(CO)cc2=O)C1c1ccsc1 (stereo not given)	-18	i	i	2
COc1ccc(CNC(=O)[C@H](C)NC(=O)C2CCN(S(=O)(=O)c3ccccc3)CC2)cc1	-8	i	i	9
CCC(C)NC(=O)c1c(N)n(/N=C/c2ccccn2)c2nc3ccccc3nc12 (stereo not given)	62*	i	i	3
CC(NS(=O)(=O)c1ccc(CCC(=O)N2CCN(C)CC2)cc1)c1ccccc1 (stereo not given)	72*	i	i	0
N/C(Cc1ccc(Cl)cc1)=N\OC(=O)c1cccc2ccccc12	65*	i	i	-108
SMILES	T cruzi inh	CHT inh	CHT PAM	PolyA inh
c1ccc(N(c2ccccc2)c2nc(N3CCCC3)nc(-n3ccnc3)n2)cc1	57*	i	i	2
C/C(=N\NS(=O)(=O)c1ccc([N+](=O)[O-])cc1)c1c[nH]c2ccccc12	-9	i	i	7
Cc1ccc(NC(=O)Nc2c(Cl)cccc2Cl)cn1	8	i	i	-10
Cc1cc[n+](CCC(=O)O)c2ccccc12	-2	i	i	1
CC(=O)/C=C1\N(C)c2ccc(C)cc2C1(C)C	66*	i	i	-24
Cc1cc(NC(=O)c2cccs2)n(-c2nc3ccccc3[nH]2)n1	58*	i	i	-5
Cc1ccc(CS(=O)Cc2ccc(C(=O)N3CCN(c4ccc(F)cc4)CC3)o2)cc1 (stereo not given)	10	i	i	19
